Test results: ChEMBL document CHEMBL3272012, “5-(Tetradecyloxy)-2-furancarboxylic acid and related hypolipidemic fatty acid-like alkyloxyarylcarboxylic acids” (J Med Chem, 1977)

Key:
Rattus norvegicus [1] = experiment: Increase in cholesterol level in Wistar rat liver at 437 umol/kg/day administered through diet for 4 days; type: ADME, organism-based; conditions: in vivo, po, 96 h
Rattus norvegicus [2] = experiment: Hypolipidemic activity in Wistar rat assessed as reduction in plasma cholesterol level at 437 umol/kg/day administered through diet for 4 days; type: functional; conditions: 96 h
How it was run: (§1)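 Young male Wistar rats, 170-190 g initial weight, groups of six, given compound mixed thoroughly into Purina Lab Chow ad libitum for 4 or 10 days as stated. Daily dose calculated from food consumption and body weight. Bled by cardiac puncture at end of treatment; plasma cholesterol measured by automated procedure. Expressed as percent reduction versus simultaneous untreated control group; Student's t test.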

Rattus norvegicus [3] = experiment: Increase in liver weight in Wistar rat at 437 umol/kg/day administered through diet for 4 days; type: ADME, organism-based; conditions: in vivo, po, 96 h
Rattus norvegicus [4] = experiment: Hypolipidemic activity in Wistar rat assessed as reduction in plasma triglyceride level at 437 umol/kg/day administered through diet for 4 days; type: functional; conditions: 96 h
Rattus norvegicus [5] = experiment: Hypolipidemic activity in Wistar rat assessed as reduction in plasma triglyceride level at 304 umol/kg/day administered through diet for 10 days; type: functional; conditions: 240 h
How it was run: (§2)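 Young male Wistar rats, 170-190 g initial weight, six per group, fed drug mixed thoroughly into Purina Lab Chow ad libitum for the stated days; daily dose calculated from food consumption and body weight. Bled by cardiac puncture at end; plasma cholesterol and triglycerides by automated procedures, expressed as percent reduction versus simultaneous untreated controls; Student's t test.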

Rattus norvegicus [6] = experiment: Hypolipidemic activity in Wistar rat assessed as reduction in plasma triglyceride level at 1693 umol/kg/day administered through diet for 10 days; type: functional; conditions: 240 h; how it was run: as §2
Rattus norvegicus [7] = experiment: Hypolipidemic activity in Wistar rat assessed as reduction in plasma triglyceride level at 119 umol/kg/day administered through diet for 10 days; type: functional; conditions: 240 h; how it was run: as §2
Rattus norvegicus [8] = experiment: Hypolipidemic activity in Wistar rat assessed as reduction in plasma cholesterol level at 119 umol/kg/day administered through diet for 10 days; type: functional; conditions: 240 h
How it was run: (§3)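 Young male Wistar rats, 170-190 g at start, in groups of six, given compound mixed into Purina Lab Chow ad libitum for 4 or 10 days as stated. Daily dose was calculated from food consumption and body weight. Plasma was taken by cardiac puncture at the end and cholesterol measured by automated procedure. Results are % reduction versus a concurrent untreated control group, with Student's t test.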

Rattus norvegicus [9] = experiment: Increase in liver weight in Wistar rat at 766 umol/kg/day administered through diet for 10 days; type: ADME, organism-based; conditions: in vivo, po, 240 h
Rattus norvegicus [10] = experiment: Hypolipidemic activity in Wistar rat assessed as reduction in plasma cholesterol level at 766 umol/kg/day administered through diet for 10 days; type: functional; conditions: 240 h
How it was run: (§4)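 Young male Wistar rats (initial weight 170-190 g), groups of six, fed compound mixed into Purina Lab Chow ad libitum for 4 or 10 days; daily dose calculated from food consumption and body weight. Bled by cardiac puncture; plasma cholesterol and triglycerides by automated procedures; percent reduction versus simultaneous untreated controls, Student's t test.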

Rattus norvegicus [11] = experiment: Hypolipidemic activity in Wistar rat assessed as reduction in plasma cholesterol level at 1693 umol/kg/day administered through diet for 10 days; type: functional; conditions: 240 h; how it was run: as §3
Rattus norvegicus [12] = experiment: Hypolipidemic activity in Wistar rat assessed as reduction in plasma cholesterol level at 304 umol/kg/day administered through diet for 10 days; type: functional; conditions: 240 h; how it was run: as §3
Rattus norvegicus [13] = experiment: Inhibition of fatty acid biosynthesis in Ad Lib fed Wistar rat liver assessed as sodium [1-14C]acetate incorporation at 261 mg/kg/day administered through diet for 7 days measured 1 hr after labeled acetate challenge by liquid scintillation spectrometry (reference value: 27.2 +/- 4.8 x 10^-3 dpm); type: functional
Rattus norvegicus [14] = experiment: Inhibition of fatty acid biosynthesis in meal fed Wistar rat liver assessed as sodium [1-14C]acetate incorporation at 188 mg/kg/day administered through diet for 7 days measured 1 hr after labeled acetate challenge by liquid scintillation spectrometry (reference value: 182 +/- 22 x 10^-3 dpm); type: functional
Rattus norvegicus [15] = experiment: Hypolipidemic activity in Wistar rat assessed as reduction in plasma triglyceride level at 766 umol/kg/day administered through diet for 10 days; type: functional; conditions: 240 h
Rattus norvegicus [16] = experiment: Increase in liver weight in Wistar rat at 1693 umol/kg/day administered through diet for 10 days; type: ADME, organism-based; conditions: in vivo, po, 240 h
Rattus norvegicus [17] = experiment: Inhibition of cholesterol biosynthesis in meal fed Wistar rat liver assessed as sodium [1-14C]acetate incorporation at 188 mg/kg/day administered through diet for 7 days measured 1 hr after labeled acetate challenge by liquid scintillation spectrometry (reference value: 41.3 +/- 3.2 x 10^-3 dpm); type: functional
Rattus norvegicus [18] = experiment: Inhibition of cholesterol biosynthesis in Ad Lib fed Wistar rat liver assessed as sodium [1-14C]acetate incorporation at 261 mg/kg/day administered through diet for 7 days measured 1 hr after labeled acetate challenge by liquid scintillation spectrometry (reference value: 12.7 +/- 2.6 x 10^-3 dpm); type: functional
Rattus norvegicus [19] = experiment: Increase in liver weight in Wistar rat at 119 umol/kg/day administered through diet for 10 days; type: ADME, organism-based; conditions: in vivo, po, 240 h
Rattus norvegicus [20] = experiment: Increase in liver weight in Wistar rat at 304 umol/kg/day administered through diet for 10 days; type: ADME, organism-based; conditions: in vivo, po, 240 h
Rattus norvegicus [21] = experiment: Increase in liver weight in Wistar rat at 540 umol/kg/day administered through diet for 4 days; type: ADME, organism-based; conditions: in vivo, po, 96 h
Rattus norvegicus [22] = experiment: Hypolipidemic activity in Wistar rat assessed as reduction in plasma cholesterol level at 540 umol/kg/day administered through diet for 4 days; type: functional; conditions: 96 h; how it was run: as §1
Rattus norvegicus [23] = experiment: Increase in cholesterol level in Wistar rat liver at 540 umol/kg/day administered through diet for 4 days; type: ADME, organism-based; conditions: in vivo, po, 96 h
Rattus norvegicus [24] = experiment: Hypolipidemic activity in Wistar rat assessed as reduction in plasma triglyceride level at 540 umol/kg/day administered through diet for 4 days; type: functional; conditions: 96 h
Rattus norvegicus [25] = experiment: Increase in liver weight in Wistar rat at 362 umol/kg/day administered through diet for 4 days; type: ADME, organism-based; conditions: in vivo, po, 96 h
Rattus norvegicus [26] = experiment: Increase in cholesterol level in Wistar rat liver at 362 umol/kg/day administered through diet for 4 days; type: ADME, organism-based; conditions: in vivo, po, 96 h
Rattus norvegicus [27] = experiment: Increase in cholesterol level in Wistar rat liver at 439 umol/kg/day administered through diet for 4 days; type: ADME, organism-based; conditions: in vivo, po, 96 h
Rattus norvegicus [28] = experiment: Hypolipidemic activity in Wistar rat assessed as reduction in plasma triglyceride level at 419 umol/kg/day administered through diet for 10 days; type: functional; conditions: 240 h; how it was run: as §4
Rattus norvegicus [29] = experiment: Increase in liver weight in Wistar rat at 439 umol/kg/day administered through diet for 4 days; type: ADME, organism-based; conditions: in vivo, po, 96 h
How it was run: (§5)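 Male Wistar rats (170-190 g initial), groups of six, dosed via diet ad libitum for 4 or 10 days, daily dose from food consumption. Liver wet weight measured, expressed as g/100 g final body weight, compared with untreated controls run simultaneously.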

Rattus norvegicus [30] = experiment: Increase in cholesterol level in Wistar rat liver at 419 umol/kg/day administered through diet for 10 days; type: ADME, organism-based; conditions: in vivo, po, 240 h
How it was run: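 Male Wistar rats (170-190 g), six per group, given compound by admixture to lab chow ad libitum for 4 or 10 days, dose derived from food intake. Liver cholesterol determined by automated procedure, expressed as mg/g wet tissue, compared with an untreated control group by Student's t test.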

Rattus norvegicus [31] = experiment: Hypolipidemic activity in Wistar rat assessed as reduction in plasma cholesterol level at 417 umol/kg/day administered through diet for 10 days; type: functional; conditions: 240 h; how it was run: as §3
Rattus norvegicus [32] = experiment: Hypolipidemic activity in Wistar rat assessed as reduction in plasma triglyceride level at 417 umol/kg/day administered through diet for 10 days; type: functional; conditions: 240 h
Rattus norvegicus [33] = experiment: Increase in liver weight in Wistar rat at 419 umol/kg/day administered through diet for 10 days; type: ADME, organism-based; conditions: in vivo, po, 240 h; how it was run: as §5
Rattus norvegicus [34] = experiment: Increase in cholesterol level in Wistar rat liver at 417 umol/kg/day administered through diet for 10 days; type: ADME, organism-based; conditions: in vivo, po, 240 h
Rattus norvegicus [35] = experiment: Hypolipidemic activity in Wistar rat assessed as reduction in plasma triglyceride level at 439 umol/kg/day administered through diet for 4 days; type: functional; conditions: 96 h; how it was run: as §4
Rattus norvegicus [36] = experiment: Hypolipidemic activity in Wistar rat assessed as reduction in plasma cholesterol level at 419 umol/kg/day administered through diet for 10 days; type: functional; conditions: 240 h; how it was run: as §1
Rattus norvegicus [37] = experiment: Hypolipidemic activity in Wistar rat assessed as reduction in plasma cholesterol level at 439 umol/kg/day administered through diet for 4 days; type: functional; conditions: 96 h; how it was run: as §1
Rattus norvegicus [38] = experiment: Increase in liver weight in Wistar rat at 417 umol/kg/day administered through diet for 10 days; type: ADME, organism-based; conditions: in vivo, po, 240 h

CCCCCCCCCCCCCCCCOc1ccc(C(=O)O)o1
Activity (Rattus norvegicus [1]): 5%
inhibition in vivo at 437 µmol/kg (Rattus norvegicus [2]): 24%
Activity (Rattus norvegicus [3]): 4%
inhibition in vivo at 437 µmol/kg (Rattus norvegicus [4]): 25%

CCOC(=O)C(C)(C)Oc1ccc(Cl)cc1 [CLOFIBRATE]
inhibition in vivo at 304 µmol/kg (Rattus norvegicus [5]): 48%
inhibition in vivo at 1693 µmol/kg (Rattus norvegicus [6]): 78%
inhibition in vivo at 119 µmol/kg (Rattus norvegicus [7]): 30%
inhibition in vivo at 119 µmol/kg (Rattus norvegicus [8]): 9%
Activity (Rattus norvegicus [9]): 22%
inhibition in vivo at 766 µmol/kg (Rattus norvegicus [10]): 36%
inhibition in vivo at 1693 µmol/kg (Rattus norvegicus [11]): 41%
inhibition in vivo at 304 µmol/kg (Rattus norvegicus [12]): 18%
Activity (Rattus norvegicus [13]): 50000 dpm
Activity (Rattus norvegicus [14]): 205000 dpm
inhibition in vivo at 766 µmol/kg (Rattus norvegicus [15]): 66%
Activity (Rattus norvegicus [16]): 50%
Activity (Rattus norvegicus [17]): 43300 dpm
Activity (Rattus norvegicus [18]): 4100 dpm
Activity (Rattus norvegicus [19]): 0%
Activity (Rattus norvegicus [20]): 2%

CCCCCCCCCCOc1ccc(C(=O)O)o1
Activity (Rattus norvegicus [21]): 1%
inhibition in vivo at 540 µmol/kg (Rattus norvegicus [22]): 5%
Activity (Rattus norvegicus [23]): 17%
inhibition in vivo at 540 µmol/kg (Rattus norvegicus [24]): 46%

CCCCCCCCCCCCCCCCCCCCOc1ccc(C(=O)OC)cc1
Activity (Rattus norvegicus [25]): 4%
Activity (Rattus norvegicus [26]): 0%

CCCCCCCCCCCCCCCOc1ccc(C(=O)OC)cc1
Activity (Rattus norvegicus [27]): 9%
inhibition in vivo at 419 µmol/kg (Rattus norvegicus [28]): 57%
Activity (Rattus norvegicus [29]): 7%
Activity (Rattus norvegicus [30]): 2%
inhibition in vivo at 417 µmol/kg (Rattus norvegicus [31]): 37%
inhibition in vivo at 417 µmol/kg (Rattus norvegicus [32]): 73%
Activity (Rattus norvegicus [33]): 15%
Activity (Rattus norvegicus [34]): 9%
inhibition in vivo at 439 µmol/kg (Rattus norvegicus [35]): 46%
inhibition in vivo at 419 µmol/kg (Rattus norvegicus [36]): 20%
inhibition in vivo at 439 µmol/kg (Rattus norvegicus [37]): 19%
Activity (Rattus norvegicus [38]): 0%
